Experimental data published in ChEMBL document CHEMBL4041464, “New potent biaryl sulfate-based hepatitis C virus inhibitors” (Eur J Med Chem, 2017).

How the values were obtained:
[1] = Inhibition of HCV genotype 1b NK5.1 NS5A in infected human Huh 7.5.1 cells assessed as reduction in viral RNA replication incubated for 3 days by luciferase reporter gene assay; design: species or system Hepatitis C virus subtype 1b; conditions: Hepatitis C virus, NK5.1, Huh-7.5.1, 72 h
Procedure, shortened: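 Genotype 1b replicon cells (Huh 7.5.1 carrying NK5.1-Gluc) were cultured 16 h, then given serially diluted compounds for 3 days. Culture media were collected and luciferase activity measured and normalised to mock-treated cells to derive EC50. Cells were maintained in DMEM with 10% heat-inactivated FBS and antibiotics at 37°C, 6.0% CO₂.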

Huh7.5.1 = assay: Cytotoxicity against human Huh7.5.1 cells at 20 uM; assay type: cell-based
[2] = Inhibition of HCV genotype 2a JFH5a replicon NS5A in infected human Huh 7.5.1 cells assessed as reduction in viral RNA replication incubated for 3 days by luciferase reporter gene assay; design: species or system Hepatitis C virus subtype 2a; conditions: Hepatitis C virus, Huh-7.5.1, 72 h
Procedure, shortened: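 Huh 7.5.1 cells were infected with JFH5a-Rluc-ad34 (a JFH1 genotype 2a derivative with adaptive E2/p7 mutations, Renilla luciferase reporter) cell-culture virus for 3 h. They were then cultured in serially diluted compounds for 3 days. Cells were harvested and Renilla luciferase activity measured, normalised to mock-treated cells, to give EC50.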

hERG (KCNH2) = hERG (KCNH2) (Homo sapiens, UniProt Q12809); assay: Inhibition of human ERG at 10 uM by fluorescence polarization assay
[3] = Metabolic stability in human plasma assessed as compound remaining at 100 uM after 4 hrs incubation by LC-MS/MS analysis; assay type: ADME, cell-free; conditions: read-out: Stability
Procedure, shortened: (§1)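 Test compound (100 µM stock) was added to plasma pre-warmed 5 min at 37°C, mixed by vortex and incubated at 37°C. Samples were taken at 0, 15, 30, 60 and […] and quenched with 2 volumes acetonitrile. After centrifugation at 10,000 rpm for 10 min, the supernatant was analysed by LC-MS/MS. Results are given as % remaining after 4 h; mean ± SD. Enalapril and procaine served as controls.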

Salmonella typhimurium [4] = assay: Mutagenicity in Salmonella typhimurium TA98 assessed as revertant colonies/plate in presence of liver S9 fraction at 1000 ug/plate by Ames test (reference value: 25 +/- 3); assay type: toxicity; conditions: salmonella enterica subsp. enterica serovar typhimurium
Salmonella typhimurium [5] = assay: Mutagenicity in Salmonella typhimurium TA100 assessed as revertant colonies/plate in presence of liver S9 fraction at 1000 ug/plate by Ames test (reference value: 129 +/- 3); assay type: toxicity; conditions: salmonella enterica subsp. enterica serovar typhimurium
Salmonella typhimurium [6] = assay: Mutagenicity in Salmonella typhimurium TA100 assessed as revertant colonies/plate in absence of liver S9 fraction at 1000 ug/plate by Ames test (reference value: 125 +/- 9); assay type: toxicity; conditions: salmonella enterica subsp. enterica serovar typhimurium
[7] = test system: Hepatitis C virus subtype 1b; assay: Inhibition of HCV genotype 1b NK5.1 NS5A in infected human Huh 7.5.1 cells assessed as reduction in viral RNA replication by measuring combination index in presence of NS5B inhibitor sofosbuvir at ED50 incubated for 3 days by luciferase reporter gene assay
Procedure, shortened: (§2)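 Huh 7.5.1 cells carrying the bicistronic genotype 1b replicon NK5.1-Gluc (secreted Gaussia luciferase) plated at 5 x 10⁴ cells/well. After 16 h they were exposed to inhibitor alone or mixed with sofosbuvir at a constant ratio, serially diluted, for 3 days. Luciferase was read and normalised to mock-treated cells. Combination index at ED50/75/90/95 was obtained by the Chou method.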

[8] = Metabolic stability in rat plasma assessed as compound remaining at 100 uM after 4 hrs incubation by LC-MS/MS analysis; assay type: ADME, cell-free; conditions: read-out: Stability; procedure, shortened: as §1
[9] = Cmax in rat at 10 mg/kg, po; assay type: ADME, organism-based; design: dose 10 mg/kg, route oral; conditions: in vivo
[10] = Half life in rat at 10 mg/kg, po; assay type: ADME, organism-based; conditions: in vivo
[11] = Oral bioavailability in rat at 10 mg/kg; assay type: ADME, organism-based; conditions: in vivo
[12] = Cmax in rat at 1 mg/kg, iv; assay type: ADME, organism-based; design: dose 1 mg/kg, route intravenous; conditions: in vivo
Rattus norvegicus = assay: Half life in rat at 1 mg/kg, iv; assay type: ADME, organism-based; conditions: in vivo
Salmonella typhimurium [13] = assay: Mutagenicity in Salmonella typhimurium TA98 assessed as revertant colonies/plate in absence of liver S9 fraction at 1000 ug/plate by Ames test (reference value: 21 +/- 1); assay type: toxicity; conditions: salmonella enterica subsp. enterica serovar typhimurium
[14] = test system: Hepatitis C virus subtype 1b; assay: Inhibition of HCV genotype 1b NK5.1 NS5A in infected human Huh 7.5.1 cells assessed as reduction in viral RNA replication by measuring combination index in presence of NS5B inhibitor sofosbuvir at ED75 incubated for 3 days by luciferase reporter gene assay; procedure, shortened: as §2
[15] = test system: Hepatitis C virus subtype 1b; assay: Inhibition of HCV genotype 1b NK5.1 NS5A in infected human Huh 7.5.1 cells assessed as reduction in viral RNA replication by measuring combination index in presence of NS5B inhibitor sofosbuvir at ED90 incubated for 3 days by luciferase reporter gene assay; procedure, shortened: as §2
[16] = test system: Hepatitis C virus subtype 1b; assay: Inhibition of HCV genotype 1b NK5.1 NS5A in infected human Huh 7.5.1 cells assessed as reduction in viral RNA replication by measuring combination index in presence of NS5B inhibitor sofosbuvir at ED95 incubated for 3 days by luciferase reporter gene assay; procedure, shortened: as §2
Salmonella typhimurium [17] = assay: Mutagenicity in Salmonella typhimurium TA98 assessed as revertant colonies/plate in absence of liver S9 fraction at 1 ug/plate by Ames test (reference value: 21 +/- 1); assay type: toxicity; conditions: salmonella enterica subsp. enterica serovar typhimurium
Salmonella typhimurium [18] = assay: Mutagenicity in Salmonella typhimurium TA98 assessed as revertant colonies/plate in presence of liver S9 fraction at 5000 ug/plate by Ames test (reference value: 1); assay type: toxicity; conditions: salmonella enterica subsp. enterica serovar typhimurium
Salmonella typhimurium [19] = assay: Mutagenicity in Salmonella typhimurium TA100 assessed as revertant colonies/plate in absence of liver S9 fraction at 5000 ug/plate by Ames test (reference value: 7 +/- 2 ); assay type: toxicity; conditions: salmonella enterica subsp. enterica serovar typhimurium
Salmonella typhimurium [20] = assay: Mutagenicity in Salmonella typhimurium TA98 assessed as revertant colonies/plate in absence of liver S9 fraction at 5000 ug/plate by Ames test (reference value: 1); assay type: toxicity; conditions: salmonella enterica subsp. enterica serovar typhimurium
Salmonella typhimurium [21] = assay: Mutagenicity in Salmonella typhimurium TA100 assessed as revertant colonies/plate in presence of liver S9 fraction at 5000 ug/plate by Ames test (reference value: 5 +/- 2 ); assay type: toxicity; conditions: salmonella enterica subsp. enterica serovar typhimurium

Chain of hERG (KCNH2) (Q12809 whole entry): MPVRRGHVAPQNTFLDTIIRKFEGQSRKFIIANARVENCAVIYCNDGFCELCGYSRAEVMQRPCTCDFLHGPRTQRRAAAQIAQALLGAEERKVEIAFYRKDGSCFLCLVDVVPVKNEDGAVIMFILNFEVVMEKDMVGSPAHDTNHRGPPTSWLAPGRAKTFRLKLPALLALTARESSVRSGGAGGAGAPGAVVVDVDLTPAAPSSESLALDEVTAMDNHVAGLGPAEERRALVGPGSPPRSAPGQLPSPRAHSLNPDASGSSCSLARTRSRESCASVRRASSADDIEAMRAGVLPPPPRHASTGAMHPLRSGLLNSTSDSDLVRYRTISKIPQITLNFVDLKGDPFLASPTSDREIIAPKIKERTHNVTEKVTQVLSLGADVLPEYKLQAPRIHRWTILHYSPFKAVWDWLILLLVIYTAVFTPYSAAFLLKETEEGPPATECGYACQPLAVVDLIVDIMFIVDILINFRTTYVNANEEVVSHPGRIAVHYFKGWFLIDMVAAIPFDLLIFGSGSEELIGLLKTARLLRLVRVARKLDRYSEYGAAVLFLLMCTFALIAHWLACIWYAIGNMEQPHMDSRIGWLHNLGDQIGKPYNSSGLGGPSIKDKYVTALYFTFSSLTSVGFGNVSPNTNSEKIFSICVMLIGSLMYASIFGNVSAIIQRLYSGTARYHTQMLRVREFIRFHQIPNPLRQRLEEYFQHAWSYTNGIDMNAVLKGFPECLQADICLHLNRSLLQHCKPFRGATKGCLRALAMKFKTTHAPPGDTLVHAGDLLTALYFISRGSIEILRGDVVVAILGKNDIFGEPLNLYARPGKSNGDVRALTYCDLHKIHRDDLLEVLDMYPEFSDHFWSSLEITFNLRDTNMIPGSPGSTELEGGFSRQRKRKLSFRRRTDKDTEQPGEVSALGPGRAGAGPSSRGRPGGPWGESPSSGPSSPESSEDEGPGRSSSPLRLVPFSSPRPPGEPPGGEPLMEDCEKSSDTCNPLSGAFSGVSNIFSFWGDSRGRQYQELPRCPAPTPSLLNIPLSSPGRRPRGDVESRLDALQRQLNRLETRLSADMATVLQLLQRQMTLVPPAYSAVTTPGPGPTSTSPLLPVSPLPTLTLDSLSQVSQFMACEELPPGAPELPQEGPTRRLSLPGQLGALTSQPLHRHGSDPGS

COC(=O)N[C@H](C(=O)N1CCC[C@H]1C(=O)Nc1ccc(S(=O)(=O)c2ccc(NC(=O)[C@@H]3CCCN3C(=O)[C@@H](NC(=O)OC)C(C)C)cc2)cc1)C(C)C
EC50 [1]: > 100000 nM | Activity (Huh7.5.1): > 30 µM

COC(=O)N[C@@H](C(=O)N1CCC[C@H]1c1ncc(-c2ccc(OS(=O)(=O)Oc3ccc(-c4cnc([C@@H]5CCCN5C(=O)[C@H](NC(=O)OC)C(C)C)[nH]4)cc3)cc2)[nH]1)C(C)C
EC50 [1]: 417 nM | EC50 [2]: 427 nM | Activity (Huh7.5.1): > 30 µM

COC(=O)N[C@@H](C(=O)N1CCC[C@H]1C(=O)Nc1ccc(OS(=O)(=O)Oc2ccc(NC(=O)[C@@H]3CCCN3C(=O)[C@H](NC(=O)OC)c3ccccc3)cc2)cc1)c1ccccc1
EC50 [1]: 0.01 nM | Activity (Huh7.5.1): > 30 µM

COC(=O)N[C@@H](C(=O)N1CCC[C@H]1C(=O)Nc1cccc(OS(=O)(=O)Oc2cccc(NC(=O)[C@@H]3CCCN3C(=O)[C@H](NC(=O)OC)c3ccccc3)c2)c1)c1ccccc1
EC50 [1]: 0.0198 nM | EC50 [2]: 0.0199 nM | Activity (Huh7.5.1): > 30 µM | inhibition at 10 µM (hERG (KCNH2)): 2.73% | remaining at 4 h, 100 µM [3]: 86.3% | Activity (Salmonella typhimurium [4]): 29 | Activity (Salmonella typhimurium [5]): 130 | Activity (Salmonella typhimurium [6]): 126 | CI [7]: 0.872 | remaining at 4 h, 100 µM [8]: 76.7% | Cmax [9]: 14 ng/mL | half-life [10]: 1.6 h | bioavailability [11]: 0.54% | Cmax [12]: 1960 ng/mL | t1/2 (Rattus norvegicus): 0.51 h | Activity (Salmonella typhimurium [13]): 26 | CI [14]: 0.909 | CI [15]: 0.949 | CI [16]: 0.977

COC(=O)N[C@@H](C(=O)N1CCC[C@H]1C(=O)Nc1ccc(S(=O)(=O)c2ccc(NC(=O)[C@@H]3CCCN3C(=O)[C@H](NC(=O)OC)c3ccccc3)cc2)cc1)c1ccccc1
EC50 [1]: 36.1 nM | Activity (Huh7.5.1): > 30 µM

COC(=O)N[C@@H](C(=O)N1CCC[C@H]1C(=O)Nc1ccc(S(=O)(=O)c2ccc(NC(=O)[C@@H]3CCCN3C(=O)[C@H](NC(=O)OC)C(C)C)cc2)cc1)C(C)C
EC50 [1]: > 100000 nM | Activity (Huh7.5.1): > 30 µM

CCN(CC)CCOC(=O)c1ccc(N)cc1 [PROCAINE]
remaining at 4 h, 100 µM [3]: 0.003%

COC(=O)N[C@H](C(=O)N1CCC[C@H]1c1ncc(-c2cccc(OS(=O)(=O)Oc3cccc(-c4cnc([C@@H]5CCCN5C(=O)[C@@H](NC(=O)OC)C(C)C)[nH]4)c3)c2)[nH]1)C(C)C
EC50 [1]: 0.0323 nM | EC50 [2]: 0.882 nM | Activity (Huh7.5.1): > 30 µM | inhibition at 10 µM (hERG (KCNH2)): 18.7% | remaining at 4 h, 100 µM [3]: 92.6% | Activity (Salmonella typhimurium [4]): 29 | Activity (Salmonella typhimurium [5]): 110 | Activity (Salmonella typhimurium [6]): 125 | CI [7]: 0.98 | remaining at 4 h, 100 µM [8]: 87.2% | Cmax [9]: 17 ng/mL | half-life [10]: 2.25 h | bioavailability [11]: 0.74% | Cmax [12]: 1680 ng/mL | t1/2 (Rattus norvegicus): 0.92 h | Activity (Salmonella typhimurium [13]): 28 | CI [14]: 1.06 | CI [15]: 1.16 | CI [16]: 1.25

COC(=O)N[C@@H](C(=O)N1CCC[C@H]1C(=O)Nc1ccc(C)c(OS(=O)(=O)Oc2cc(NC(=O)[C@@H]3CCCN3C(=O)[C@H](NC(=O)OC)c3ccccc3)ccc2C)c1)c1ccccc1
EC50 [1]: 0.109 nM | EC50 [2]: 2.23 nM | Activity (Huh7.5.1): > 30 µM

O=[N+]([O-])c1ccc2c(c1)Cc1ccccc1-2 [2-NITROFLUORENE]
Activity (Salmonella typhimurium [17]): 183

COC(=O)N[C@H](C(=O)N1CCC[C@H]1C(=O)Nc1cccc(OS(=O)(=O)Oc2cccc(NC(=O)[C@@H]3CCCN3C(=O)[C@@H](NC(=O)OC)C(C)(C)C)c2)c1)C(C)(C)C
EC50 [1]: 0.0772 nM | EC50 [2]: 0.943 nM | Activity (Huh7.5.1): > 30 µM

COC(=O)N[C@@H](C(=O)N1CCC[C@H]1C(=O)Nc1ccc(OS(=O)(=O)Oc2ccc(NC(=O)[C@@H]3CCCN3C(=O)[C@H](NC(=O)OC)C(C)C)cc2)cc1)C(C)C
EC50 [1]: 575 nM | Activity (Huh7.5.1): > 30 µM

COC(=O)N[C@H](C(=O)N1CCC[C@H]1c1ncc(-c2cccc(OS(=O)(=O)Oc3cccc(-c4cnc([C@@H]5CCCN5C(=O)[C@@H](NC(=O)OC)C(C)(C)C)[nH]4)c3)c2)[nH]1)C(C)(C)C
EC50 [1]: 37.1 nM | Activity (Huh7.5.1): > 30 µM

COC(=O)N[C@@H](C(=O)N1CCC[C@H]1c1ncc(-c2ccc(OS(=O)(=O)Oc3ccc(-c4cnc([C@@H]5CCCN5C(=O)[C@H](NC(=O)OC)c5ccccc5)[nH]4)cc3)cc2)[nH]1)c1ccccc1
EC50 [1]: 0.27 nM | EC50 [2]: 0.147 nM | Activity (Huh7.5.1): > 30 µM

COC(=O)N[C@@H](C(=O)N1CCC[C@H]1c1ncc(-c2cccc(OS(=O)(=O)Oc3cccc(-c4cnc([C@@H]5CCCN5C(=O)[C@H](NC(=O)OC)c5ccccc5)[nH]4)c3)c2)[nH]1)c1ccccc1
EC50 [1]: 0.36 nM | EC50 [2]: 10 nM | Activity (Huh7.5.1): > 30 µM

COC(=O)N[C@H](C(=O)N1CCC[C@H]1c1ncc(-c2ccc(OS(=O)(=O)Oc3ccc(-c4cnc([C@@H]5CCCN5C(=O)[C@@H](NC(=O)OC)C(C)C)[nH]4)cc3)cc2)[nH]1)C(C)C
EC50 [1]: 4.26 nM | Activity (Huh7.5.1): > 30 µM

CCOC(=O)[C@H](CCc1ccccc1)N[C@@H](C)C(=O)N1CCC[C@H]1C(=O)O
remaining at 4 h, 100 µM [8]: 0.032%

Nc1ccc(OS(=O)(=O)Oc2ccc(N)cc2)cc1
Activity (Salmonella typhimurium [18]): 1 | Activity (Salmonella typhimurium [19]): 10 | Activity (Salmonella typhimurium [20]): 1 | Activity (Salmonella typhimurium [21]): 8

COC(=O)N[C@@H](C(=O)N1CCC[C@H]1C(=O)Nc1cccc(OS(=O)(=O)Oc2cccc(NC(=O)[C@@H]3CCCN3C(=O)[C@H](NC(=O)OC)c3ccccc3)c2C)c1C)c1ccccc1
EC50 [1]: 22.9 nM | Activity (Huh7.5.1): > 30 µM
